Source: PMC4831591 (International Journal of Nanomedicine, 2016)
In brackets after ≈: the same amount, converted by molar mass.

Key:
[1] = In vitro drug-release assay by dialysis; assay type: physicochemical; conditions: 37°C, PBS pH 7.4, 48 hours, n=3
Procedure, shortened: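 Dialysis in 2,000 Da MWCO bag against PBS pH 7.4, stirred 48 h at 37±0.5°C. Medium sampled at time points and replaced. Total drug found by methanol disruption of liposomes. Quantified by HPLC: C18 column, methanol/0.025 M KH2PO4 (11:89, pH 3 with H3PO4), 1.0 mL/min, UV 210 nm; n=3.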

H22 tumor-bearing mice = test: In vivo antineoplastic activity in H22 tumor-bearing mice; conditions: 2 mg/kg per day, days 1–9, measured on day 10, n=10
Procedure, shortened: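 H22 cells in saline (1×10^7/mL) injected subcutaneously in right hind limb on day 0. Mice randomized to PBS control or treatment, 2 mg/kg tail vein daily on days 1–9 (n=10). Tumor volume by caliper and body weight daily. Killed day 10 and tumors excised and weighed. IRw = (1 − Wdrug/Wcontrol)×100.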

H22 cells = test: In vitro cytotoxicity, MTT assay; assay type: cell-based, murine; conditions: n=3
Procedure, shortened: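 Log-phase H22 cells seeded at 10^4/well, grown 24 h, medium renewed. Treated at 0.8, 4, 20, 100, 500 μg/mL for 24 or 48 h; blank liposomes at matched concentrations. MTT (5 mg/mL stock in PBS) added for 4 h, formazan dissolved in DMSO, A490 read. Inhibition rate = (1 − A490 treated/A490 untreated)×100.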

[2] = Biodistribution study in H22 tumor-bearing mice; assay type: in vivo; conditions: n=6; for AUC0–8 / Cmax / t½: 2 mg/kg intravenous
Procedure, shortened: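 Subcutaneous H22 model: ascites cells from donor mice diluted in saline to 1×10^7/mL and injected into right hind limb (~0.1 mL/10 g). At ~300 mm3 tumor, mice randomized; single tail-vein 2 mg/kg; killed at 1, 2, 4, 8 h (n=6). Tumor and organs rinsed, weighed, homogenized 1:4 w/v in saline. HCl/IS/acetone extraction; FDA-validated LC-MS/MS. Noncompartmental AUC0–8, Cmax; Te = AUC target/(target+untargeted)×100.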

O=C(O)[C@@H]1[C@H](C(=O)O)[C@H]2CC[C@@H]1O2 [DM-NCTD, diacid metabolite of norcantharidin]
In vitro release of DM-NCTD [1]: quickly and completely released
Tumor weight (H22 tumor-bearing mice): 1.02 ± 0.3 g
IRw (inhibition rate on tumor weight) (H22 tumor-bearing mice; vs PBS control): 30.14%
IC50 on H22 cell lines (H22 cells; 24 hours): 39.6 ± 1.20 µg/mL (≈ 213 µM)
IC50 on H22 cell lines (H22 cells; 48 hours): 30.0 ± 1.73 µg/mL (≈ 161 µM)
Time at which the highest concentrations were achieved in tissues and tumors ([2]; 2 mg/kg tail vein): 2 h
AUC0–8 ([2]; heart): 116.98±10.63 ng⋅h/mL
Cmax ([2]; heart): 24.08 ± 2.39 ng/mL
t½ ([2]; heart): 110 ± 15 min
AUC0–8 ([2]; kidney): 1,283.72±66.1 ng⋅h/mL
Cmax ([2]; kidney): 427.14 ± 20.81 ng/mL
t½ ([2]; kidney): 56.4 ± 16.8 min
AUC0–8 ([2]; liver): 1,481.15±51.3 ng⋅h/mL
Cmax ([2]; liver): 330.15 ± 13.96 ng/mL
t½ ([2]; liver): 56.4 ± 13.2 min
AUC0–8 ([2]; lung): 266.17±13.55 ng⋅h/mL
Cmax ([2]; lung): 73.43 ± 6.17 ng/mL
t½ ([2]; lung): 90.6 ± 19.2 min
AUC0–8 ([2]; spleen): 740.09±25.16 ng⋅h/mL
Cmax ([2]; spleen): 340.11 ± 17.74 ng/mL
t½ ([2]; spleen): 53.4 ± 1.2 min
AUC0–8 ([2]; tumor): 223.18±17.56 ng⋅h/mL
Cmax ([2]; tumor): 54.57 ± 9.21 ng/mL
t½ ([2]; tumor): 61.2 ± 8.4 min
